Test results taken from ChEMBL document CHEMBL3271971, “Antineoplastic and biochemical properties of arylsulfonylhydrazones of 2-formylpyridine N-oxide” (J Med Chem, 1976).

Experiments:
Mus musculus [1] = experiment: Effect on RNA synthesis in tumor of CD-1 mouse allografted with mouse S180A cells assessed as [3H]-uridine incorporation at 20 mg/kg, ip pretreated for 1 hr followed by radiotracer-addition measured after 1 hr relative to control; assay type: functional; conditions: route intraperitoneal
How it was run: (§1)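 Sarcoma 180 ascites cells implanted 6 days earlier. Mice received a single ip dose of 10–80 mg/kg, then 1 h later an ip tracer: 200 μg thymidine-3H, 200 μg uridine-3H or 125 μg DL-leucine-14C. Tracer was incorporated for 1 h. Specific activity of tumor-cell DNA, RNA or protein is expressed as % of untreated controls. Values are means of 4-16 mice, each analyzed separately.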

Mus musculus [2] = experiment: Effect on RNA synthesis in tumor of CD-1 mouse allografted with mouse S180A cells assessed as [3H]-uridine incorporation at 40 mg/kg, ip pretreated for 1 hr followed by radiotracer-addition measured after 1 hr relative to control; assay type: functional; conditions: route intraperitoneal; how it was run: as §1
Mus musculus [3] = experiment: Effect on protein synthesis in tumor of CD-1 mouse allografted with mouse S180A cells assessed as [14C]-leucine incorporation at 20 mg/kg, ip pretreated for 1 hr followed by radiotracer-addition measured after 1 hr relative to control; assay type: functional; conditions: route intraperitoneal; how it was run: as §1
Mus musculus [4] = experiment: Effect on protein synthesis in tumor of CD-1 mouse allografted with mouse S180A cells assessed as [14C]-leucine incorporation at 40 mg/kg, ip pretreated for 1 hr followed by radiotracer-addition measured after 1 hr relative to control; assay type: functional; conditions: route intraperitoneal; how it was run: as §1
Mus musculus [5] = experiment: Effect on protein synthesis in tumor of CD-1 mouse allografted with mouse S180A cells assessed as [14C]-leucine incorporation at 80 mg/kg, ip pretreated for 1 hr followed by radiotracer-addition measured after 1 hr relative to control; assay type: functional; conditions: route intraperitoneal; how it was run: as §1
Mus musculus [6] = experiment: Effect on DNA synthesis in tumor of CD-1 mouse allografted with mouse S180A cells assessed as [3H]-thymidine incorporation at 80 mg/kg, ip pretreated for 6 hrs followed by radiotracer-addition measured after 1 hr relative to control; assay type: functional; conditions: route intraperitoneal
How it was run: (§2)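 Mice bearing 6-day Sarcoma 180 ascites implants received a single ip dose of 80 mg/kg. At the stated pretreatment time they were given ip tracer: 200 μg thymidine-3H, 200 μg uridine-3H or 125 μg DL-leucine-14C. After 1 h of incorporation, specific radioactivity of DNA, RNA or protein was read as % of control incorporation.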

Mus musculus [7] = experiment: Effect on RNA synthesis in tumor of CD-1 mouse allografted with mouse S180A cells assessed as [3H]-uridine incorporation at 80 mg/kg, ip pretreated for 6 hrs followed by radiotracer-addition measured after 1 hr relative to control; assay type: functional; conditions: route intraperitoneal; how it was run: as §2
[8] = Antineoplastic activity against mouse S180A cells allografted in CD-1 mouse assessed as maximum dose required for increase in mouse survival administered qd for 6 days; assay type: functional
Mus musculus [9] = experiment: Toxicity in CD-1 mouse allografted with mouse S180A cells assessed as change in body weight at 40 mg/kg administered qd for 6 days (reference value: 23.2%); assay type: organism-based; set-up: dose 40 mg/kg; conditions: in vivo, 144 h
Mus musculus [10] = experiment: Toxicity in CD-1 mouse allografted with mouse S180A cells assessed as change in body weight at 60 mg/kg administered qd for 6 days (reference value: 23.2%); assay type: organism-based; set-up: dose 60 mg/kg; conditions: in vivo, 144 h
[11] = Antineoplastic activity against mouse S180A cells allografted in CD-1 mouse assessed as average survival at 40 mg/kg administered qd for 6 days (reference value: 12.9 +/- 1.2 days); assay type: functional
How it was run: (§3)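 Ascitic tumours were transplanted from an appropriate donor mouse carrying a 7-day tumour growth. Drug was given at 10–60 mg/kg/day for six consecutive days. Sensitivity was judged by prolongation of survival time relative to untreated tumour-bearing controls. Mice were weighed throughout, and percentage weight change from onset to end of therapy indicated toxicity.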

[12] = Antineoplastic activity against mouse S180A cells allografted in CD-1 mouse assessed as mouse survival at 40 mg/kg administered qd for 6 days measured for 50 days relative to control; assay type: functional; how it was run: as §3
Mus musculus [13] = experiment: Toxicity in CD-1 mouse allografted with 1-formylisoquinoline thiosemicarbazone-resistant mouse S180A cells assessed as change in body weight at 60 mg/kg administered qd for 6 days (reference value: 29.6%); assay type: organism-based; set-up: dose 60 mg/kg; conditions: in vivo, 144 h
How it was run: (§4)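 Ascitic tumors were transplanted from a donor mouse bearing a 7-day tumor. Daily doses were given for six consecutive days. Percentage body-weight change from onset to termination of therapy served as the index of drug toxicity.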

[14] = Antineoplastic activity against 1-formylisoquinoline thiosemicarbazone-resistant mouse S180A cells allografted in CD-1 mouse assessed as average survival at 40 mg/kg administered qd for 6 days (reference value: 14.4 +/- 0.9 days); assay type: functional; how it was run: as §3
L1210 [15] = experiment: Antineoplastic activity against mouse L1210 cells allografted in BDF1 mouse assessed as average survival at 20 mg/kg administered qd for 6 days (reference value: 8.2 +/- 0.4 days); assay type: functional; how it was run: as §3
L1210 [16] = experiment: Antineoplastic activity against mouse L1210 cells allografted in BDF1 mouse assessed as average survival at 40 mg/kg administered qd for 6 days (reference value: 8.2 +/- 0.4 days); assay type: functional; how it was run: as §3
Ehrlich [17] = experiment: Antineoplastic activity against mouse EAC cells allografted in CD-1 mouse assessed as average survival at 20 mg/kg administered qd for 6 days (reference value: 14.4 +/- 1.2 days); assay type: functional; how it was run: as §3
Ehrlich [18] = experiment: Antineoplastic activity against mouse EAC cells allografted in CD-1 mouse assessed as average survival at 60 mg/kg administered qd for 6 days (reference value: 14.4 +/- 1.2 days); assay type: functional; how it was run: as §3
Ehrlich [19] = experiment: Antineoplastic activity against mouse EAC cells allografted in CD-1 mouse assessed as mouse survival at 40 mg/kg administered qd for 6 days measured for 50 days relative to control; assay type: functional; how it was run: as §3
Mus musculus [20] = experiment: Toxicity in C3H mouse allografted with mouse Hepa129 cells assessed as change in body weight at 20 mg/kg administered qd for 6 days (reference value: 13.5%); assay type: organism-based; set-up: dose 20 mg/kg; conditions: in vivo, 144 h; how it was run: as §4
Mus musculus [21] = experiment: Toxicity in C3H mouse allografted with mouse Hepa129 cells assessed as change in body weight at 60 mg/kg administered qd for 6 days (reference value: 13.5%); assay type: organism-based; set-up: dose 60 mg/kg; conditions: in vivo, 144 h; how it was run: as §4
[22] = Antineoplastic activity against mouse Hepa129 cells allografted in C3H mouse assessed as average survival at 20 mg/kg administered qd for 6 days (reference value: 18 +/- 0.6 days); assay type: functional; how it was run: as §3
[23] = Antineoplastic activity against mouse Hepa129 cells allografted in C3H mouse assessed as average survival at 40 mg/kg administered qd for 6 days (reference value: 18 +/- 0.6 days); assay type: functional; how it was run: as §3
[24] = Antineoplastic activity against mouse Hepa129 cells allografted in C3H mouse assessed as mouse survival at 60 mg/kg administered qd for 6 days measured for 50 days relative to control; assay type: functional; how it was run: as §3
Mus musculus [25] = experiment: Effect on DNA synthesis in tumor of CD-1 mouse allografted with mouse S180A cells assessed as [3H]-thymidine incorporation at 40 mg/kg, ip pretreated for 1 hr followed by radiotracer-addition measured after 1 hr relative to control; assay type: functional; conditions: route intraperitoneal; how it was run: as §1
Mus musculus [26] = experiment: Effect on RNA synthesis in tumor of CD-1 mouse allografted with mouse S180A cells assessed as [3H]-uridine incorporation at 10 mg/kg, ip pretreated for 1 hr followed by radiotracer-addition measured after 1 hr relative to control; assay type: functional; conditions: route intraperitoneal; how it was run: as §1

## Cc1ccc(S(=O)(=O)N/N=C/c2cccc[n+]2[O-])cc1
Mus musculus [1]
  Activity: 71%
Mus musculus [2]
  Activity: 65%
Mus musculus [3]
  Activity: 95%
Mus musculus [4]
  Activity: 93%
Mus musculus [5]
  Activity: 73%
Mus musculus [6]
  Activity: 63%
Mus musculus [7]
  Activity: 50%
[8]
  Activity: 60 mg/kg
Mus musculus [9]
  Activity: -3.1%
Mus musculus [10]
  Activity: -8%
[11]
  Survival: 36.3 days
[12]
  survival at 40 mg/kg: 20%
Mus musculus [13]
  Activity: 0%
[14]
  Survival: 24.4 days
L1210 [15]
  Survival: 8.6 days
L1210 [16]
  Survival: 9.2 days
Ehrlich [17]
  Survival: 34.6 days
Ehrlich [18]
  Survival: 40.8 days
Ehrlich [19]
  survival at 40 mg/kg: 50%
Mus musculus [20]
  Activity: 11%
Mus musculus [21]
  Activity: -1.6%
[22]
  Survival: 22.2 days
[23]
  Survival: 24.8 days
[24]
  survival at 60 mg/kg: 20%
Mus musculus [25]
  Activity: 67%
Mus musculus [26]
  Activity: 74%
